Measured values as given in ChEMBL document CHEMBL1156919, “Synthesis and induction of apoptosis signaling pathway of ent-kaurane derivatives” (Bioorg Med Chem, 2010).
Activity calls are given as the source filed them. The rule behind the calls is not given here.

What was measured:
RAW264.7 [1] = test: Cytotoxicity against mouse RAW264.7 cells assessed as reduction in cell viability after 24 hrs by MTT assay; assay type: functional, cell-based; details: RAW264.7, 24 h
Outline: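 RAW 264.7 mouse macrophage line kept in RPMI 1640 with 10% FBS, L-glutamine and antibiotics. Treated with 1–100 μM for 24 h, then MTT at 37 °C for 4 h. Formazan taken up in DMSO and read at 540 nm. Triplicate, at least three independent experiments. IC50 is the concentration giving 50% loss of viability relative to untreated cells.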

RAW264.7 [2] = test: Decrease in Bcl-xl protein expression in mouse RAW264.7 cells at 5 uM by Western blot; assay type: functional, cell-based
Outline: (§1)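 RAW 264.7 cells incubated with 5 μM and sampled at several time points. Cytosolic extracts run on SDS–PAGE (10–15% gels) and blotted to PVDF. Probed for p53, Bax, Bcl-2, Bcl-xl, XIAP, IAP-1 and IAP-2, then HRP secondary and chemiluminescence. β-actin served as loading control. Protein measured by Bio-Rad assay.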

RAW264.7 [3] = test: Induction of apoptosis in mouse RAW264.7 cells assessed as caspase 9 activation at 5 uM after 24 hrs by fluorimetry; assay type: functional, cell-based
Outline: (§2)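 RAW cells treated with 5 μM for 24 h, with or without 40 μM z-VAD. Caspase activity read fluorimetrically in cytosolic extracts. Substrates: Ac-DEVD-AMC for caspase-3, Ac-IETD-AFC for caspase-8, Ac-LEHD-AFC for caspase-9. Means ± SD of three independent experiments run in triplicate.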

RAW264.7 [4] = test: Induction of apoptosis in mouse RAW264.7 cells at 1 to 25 uM after 24 hrs by flow cytometry; assay type: functional, cell-based
Outline: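 RAW 264.7 cells exposed to 1–25 μM for 24 h. Stained with 0.005% (w/v) propidium iodide and analysed at once by flow cytometry. Apoptotic and necrotic fractions taken from a forward scatter versus PI fluorescence dot plot. Means ± SD of three independent experiments in triplicate.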

RAW264.7 [5] = test: Increase in p53 protein expression in mouse RAW264.7 cells at 5 uM by Western blot; assay type: functional, cell-based; outline: as §1
RAW264.7 [6] = test: Decrease in IAP protein expression in mouse RAW264.7 cells at 5 uM by Western blot; assay type: functional, cell-based; outline: as §1
RAW264.7 [7] = test: Induction of apoptosis in mouse RAW264.7 cells assessed as caspase 8 activation at 5 uM after 24 hrs by fluorimetry; assay type: functional, cell-based; outline: as §2
HeLa = test: Cytotoxicity against human HeLa cells assessed as reduction in cell viability after 24 hrs by MTT assay; assay type: functional, cell-based
Outline: (§3)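 Cancer cells kept in DMEM with 10% FBS, L-glutamine and antibiotics. Exposed to 1–100 μM for 24 h, then MTT at 37 °C for 4 h. Formazan dissolved in DMSO and read at 540 nm. Triplicate wells, at least three independent experiments. Viability reduction expressed against untreated cultures. IC50 is the concentration giving 50% loss of viability.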

RAW264.7 [8] = test: Induction of apoptosis in mouse RAW264.7 cells assessed as caspase 3 activation at 5 uM after 24 hrs by fluorimetry; assay type: functional, cell-based; outline: as §2
[9] = Toxicity in thioglycolate-induced mouse peritoneal macrophages assessed as reduction in cell viability after 24 hrs by MTT assay; assay type: cell-based; details: peritoneal macrophage cell
Outline: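 Primary peritoneal macrophages from thioglycolate-injected mice exposed to a range of concentrations for 24 h. Viability read by MTT at 37 °C for 4 h, formazan dissolved in DMSO, absorbance at 540 nm. Three independent experiments in duplicate, means ± SD.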

HT-29 = test: Cytotoxicity against human HT-29 cells assessed as reduction in cell viability after 24 hrs by MTT assay; assay type: functional, cell-based; details: HT-29, 24 h; outline: as §3
HepG2 = test: Cytotoxicity against human HepG2 cells assessed as reduction in cell viability after 24 hrs by MTT assay; assay type: functional, cell-based; details: HepG2, 24 h; outline: as §3
RAW264.7 [10] = test: Induction of apoptosis in mouse RAW264.7 cells at 5 uM in presence of 40 uM caspase inhibitor z-VAD after 24 hrs by flow cytometry; assay type: functional, cell-based
Outline: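 RAW 264.7 cells given 5 μM for 24 h, with or without 40 μM z-VAD. Stained with 0.005% (w/v) PI and analysed by flow cytometry. Apoptotic percentage taken from a forward scatter versus PI fluorescence dot plot. Three independent experiments in triplicate, means ± SD.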

[11] = Toxicity in thioglycolate-induced mouse peritoneal macrophages assessed as induction of apoptosis after 24 hrs by flow cytometry; assay type: cell-based; details: peritoneal macrophage cell
Outline: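 Peritoneal macrophages collected from thioglycolate-injected mice and treated across a concentration range for 24 h. Stained with PI and analysed by flow cytometry for apoptotic percentage. Means ± SD of three independent experiments done in duplicate.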

RAW264.7 [12] = test: Induction of apoptosis in mouse RAW264.7 cells assessed as caspase 3 activation at 5 uM in presence of 40 uM caspase inhibitor z-VAD after 24 hrs by fluorimetric assay; assay type: functional, cell-based; outline: as §2
RAW264.7 [13] = test: Induction of apoptosis in mouse RAW264.7 cells assessed as caspase 9 activation at 5 uM in presence of 40 uM caspase inhibitor z-VAD after 24 hrs by fluorimetric assay; assay type: functional, cell-based; outline: as §2
RAW264.7 [14] = test: Induction of apoptosis in mouse RAW264.7 cells assessed as caspase 8 activation at 5 uM in presence of 40 uM caspase inhibitor z-VAD after 24 hrs by fluorimetric assay; assay type: functional, cell-based; outline: as §2
RAW264.7 [15] = test: Decrease in Bcl-2 protein expression in mouse RAW264.7 cells at 5 uM by Western blot; assay type: functional, cell-based; outline: as §1
RAW264.7 [16] = test: Increase in Bax protein expression in mouse RAW264.7 cells at 5 uM by Western blot; assay type: functional, cell-based; outline: as §1

**Q.** For `C=C1C[C@@]23CC[C@@H]4[C@](C)(C(=O)OCc5ccccc5)CCC[C@@]4(C)C2=CC[C@@H]1C3` [GRANDIFLORENIC ACID BENZYL ESTER], which IC50 (RAW264.7 [1]) is on record?
**A.** The IC50 was 65 µM.

**Q.** With `C=C1C(=O)[C@@]23CC[C@@H]4[C@](C)(C(=O)OC)CCC[C@@]4(C)C2=CC[C@@H]1C3` as the compound, how does the Activity (RAW264.7 [2]) read?
**A.** The Activity was “Active”.

**Q.** What about the Activity (RAW264.7 [3]) of the same compound?
**A.** The Activity was “Active”.

**Q.** And the Activity (RAW264.7 [4])?
**A.** The Activity was “Active”.

**Q.** What about the Activity (RAW264.7 [5]) of the same compound?
**A.** The Activity was “Active”.

**Q.** And the IC50 (RAW264.7 [1])?
**A.** Its IC50 is 5 µM.

**Q.** What about the Activity (RAW264.7 [6]) of the same compound?
**A.** Its Activity is “Active”.

**Q.** What about the Activity (RAW264.7 [7]) of the same compound?
**A.** Its Activity is “Active”.

**Q.** And the IC50 (HeLa)?
**A.** The IC50 was 25 µM.

**Q.** And the Activity (RAW264.7 [8])?
**A.** The Activity was “Active”.

**Q.** And the Activity [9]?
**A.** The Activity was “Non-toxic”.

**Q.** And the IC50 (HT-29)?
**A.** Its IC50 is 25 µM.

**Q.** And the IC50 (HepG2)?
**A.** Its IC50 is over 100 µM.

**Q.** And the Activity (RAW264.7 [10])?
**A.** The Activity was “inactive”.

**Q.** What about the Activity [11] of the same compound?
**A.** Its Activity is “Non-toxic”.

**Q.** What about the Activity (RAW264.7 [12]) of the same compound?
**A.** Its Activity is “inactive”.

**Q.** And the Activity (RAW264.7 [13])?
**A.** The Activity was “inactive”.

**Q.** And the Activity (RAW264.7 [14])?
**A.** Its Activity is “inactive”.

**Q.** And the Activity (RAW264.7 [15])?
**A.** The Activity was “Active”.

**Q.** What about the Activity (RAW264.7 [16]) of the same compound?
**A.** Its Activity is “Active”.

**Q.** For `COC(=O)[C@]1(C)CCC[C@@]2(C)[C@@H]3CC[C@@H]4C[C@@]3(CC[C@@H]21)C[C@H]4/C=N/O`, which IC50 (RAW264.7 [1]) is on record?
**A.** The IC50 was 35 µM.

**Q.** For `COC(=O)[C@]1(C)CCCC2(C)[C@@H]3CC[C@@H]4C[C@@]3(CC[C@@H]21)C[C@@]41CO1` (some centres undefined), which IC50 (RAW264.7 [1]) is on record?
**A.** The IC50 was over 100 µM.

**Q.** Which IC50 (RAW264.7 [1]) does the source give for `COC(=O)[C@]1(C)CCCC2(C)[C@@H]3CC[C@@H]4C[C@@]3(CC[C@@H]21)C[C@]41CO1` (some centres undefined) here?
**A.** The IC50 was over 100 µM.

**Q.** Which IC50 (RAW264.7 [1]) does the source give for `COC(=O)[C@]1(C)CCC[C@@]2(C)[C@@H]3CC[C@@H]4C[C@@]3(CC[C@@H]21)C[C@H]4C=O` here?
**A.** The IC50 was over 100 µM.

**Q.** For `C=C1C[C@@]23CC[C@@H]4[C@](C)(CO)CCC[C@@]4(C)[C@@H]2CC[C@@H]1C3`, which IC50 (RAW264.7 [1]) is on record?
**A.** The IC50 was over 100 µM.

**Q.** Which IC50 (RAW264.7 [1]) does the source give for `C=C1[C@@H]2CC[C@H]3[C@]4(C)CCC[C@@](C)(C(=O)O)[C@H]4CC[C@]3(C2)[C@H]1OC(C)=O` here?
**A.** Its IC50 is 25 µM.

**Q.** Which IC50 (RAW264.7 [1]) does the source give for `C=C1C(=O)[C@@]23CC[C@H]4[C@@](C)(CCC[C@@]4(C)C(=O)O)[C@@H]2CC[C@@H]1C3` here?
**A.** Its IC50 is 35 µM.

**Q.** With `C=C1[C@@H]2CC=C3[C@@](CC[C@@H]4[C@](C)(C(=O)OC)CCC[C@@]34C)(C2)[C@H]1OC(C)=O` as the compound, how does the IC50 (RAW264.7 [1]) read?
**A.** Its IC50 is 35 µM.

**Q.** For `COC(=O)[C@]1(C)CCC[C@@]2(C)[C@@H]3CC[C@@H]4C[C@]3(C=C4C)CC[C@@H]21`, which IC50 (RAW264.7 [1]) is on record?
**A.** The IC50 was 100 µM.

**Q.** With `C=C1[C@@H]2CC[C@H]3[C@]4(C)CCC[C@@](C)(C(=O)O)[C@H]4CC[C@]3(C2)[C@H]1O` as the compound, how does the IC50 (RAW264.7 [1]) read?
**A.** Its IC50 is over 100 µM.

**Q.** For `COC(=O)[C@]1(C)CCC[C@@]2(C)[C@@H]3CC[C@@H]4C[C@@]3(CC[C@@H]21)C[C@]4(O)CO`, which IC50 (RAW264.7 [1]) is on record?
**A.** The IC50 was 10 µM.

**Q.** For `COC(=O)[C@]1(C)CCC[C@@]2(C)[C@@H]3CC[C@@H]4C[C@@]3(CC[C@@H]21)C[C@H]4C` [DIHYDRO KAURENOIC ACID METHYL ESTER], which IC50 (RAW264.7 [1]) is on record?
**A.** Its IC50 is 75 µM.

**Q.** With `COC(=O)[C@]1(C)CCC[C@@]2(C)[C@@H]3CC[C@@H]4C[C@@]3(CC[C@@H]21)C[C@@]4(C)OC` as the compound, how does the IC50 (RAW264.7 [1]) read?
**A.** The IC50 was over 100 µM.

**Q.** For `COC(=O)[C@]1(C)CCC[C@@]2(C)[C@@H]3CC[C@@H]4C[C@@]3(CC[C@@H]21)C[C@@]4(C)O`, which IC50 (RAW264.7 [1]) is on record?
**A.** Its IC50 is 25 µM.
